hERG rescue: hERG rescue from dofetilide block, primary screen, cell-based, CHO-hERG, FluxOR thallium flux, dofetilide IC70 | Voltage-gated inwardly rectifying potassium channel KCNH2 (Homo sapiens), Q12809 | dofetilide IC70 present | activation (rescue from dofetilide block), less the hit threshold, % at 10 µM | 310,000 tested, 0.51% active | AID 1511, 2009;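 active = activation above the mean of controls blocked by dofetilide plus 5 SD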;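 note: thallium influx through hERG after potassium depolarization seen as dye fluorescence rise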
KCNQ1 block: inhibitors of human KCNQ1 channel, primary screen, cell-based, thallium flux, high-throughput. Potassium voltage-gated channel subfamily KQT member 1 (Homo sapiens), P51787. CHO-K1 KCNQ1, FluxOR thallium flux fluorescence; hits give high values. B-score at 10 µM. 310,000 tested, 1.3% active. AID 2642, 2010;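 active = compounds whose thallium flux B-score, printed positive for inhibition, exceeds three library SD while starting fluorescence stays within three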;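 note: channel opened by potassium depolarization with thallium stimulus after 20 min compound exposure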
KCNK9 block: KCNK9 potassium channel inhibitors, primary screen, HEK293 cells, thallium flux; 310,000 tested, 1.2% active; B-score at 10 µM; FluxOR thallium flux fluorescence; hits give low values; AID 488922, 2010;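 active = ratio B-score over 3 SD below the library mean, with starting fluorescence within 5 SD of its mean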;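 note: negative B-score means less thallium flux so channel inhibition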
Target sequence (Q9NPC2 whole entry, looked up): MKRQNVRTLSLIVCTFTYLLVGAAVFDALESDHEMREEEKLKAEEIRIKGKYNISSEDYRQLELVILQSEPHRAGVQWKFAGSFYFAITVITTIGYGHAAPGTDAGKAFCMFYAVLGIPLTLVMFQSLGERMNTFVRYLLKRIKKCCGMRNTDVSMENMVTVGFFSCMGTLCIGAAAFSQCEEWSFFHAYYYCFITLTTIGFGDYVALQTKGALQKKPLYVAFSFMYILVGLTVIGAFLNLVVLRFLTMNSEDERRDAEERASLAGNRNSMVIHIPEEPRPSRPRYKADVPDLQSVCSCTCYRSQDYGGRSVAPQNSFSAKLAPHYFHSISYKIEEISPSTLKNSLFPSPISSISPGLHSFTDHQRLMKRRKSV
KCNQ1 pot: potentiators or activators of KCNQ1 channel, primary screen, cell-based, thallium flux, high-throughput; CHO-K1 KCNQ1, thallium flux FluxOR fluorescence; hits give high values; 310,000 tested, 0.35% active; Potassium voltage-gated channel subfamily KQT member 1 (Homo sapiens), P51787; B-score at 10 µM;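 active = fluorescence ratio B-score, a plate-corrected score, at least three library SD, with initial intensity B-score within 5 SD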
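Medium – assay buffer, equal DMSO in all wells · Material – CHO-K1 cell line with stable KCNQ1 potassium channel expression · Signal – kinetic FluxOR thallium fluorescence, 10-s 1-Hz baseline, 110-s post-stimulus read · Compound – single concentration per compound, DMSO matched to controls · Schedule – 37 °C overnight plating, 90-min dark dye load, 20-min compound pretreatment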
KCNK3 inh: human KCNK3 channel inhibitors, primary screen, CHO cells, FluxOR thallium flux, B-score | Potassium channel subfamily K member 3 (Homo sapiens), O14649 | FluxOR fluorescence; hits give low values | B-score at 10 µM | 340,000 tested, 0.84% active;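 active = B-score under library mean minus 4 SD, starting fluorescence ratio at most library mean plus 5 SD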;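 note: more negative B-score means stronger inhibition of thallium flux through KCNK3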
* marks the source's active call; other numbers are inactive results; i = inactive; . = not tested or not shown. Only some compounds are listed: those with a hit (about 3.1% of all), similar ones and a draw of the others.

SMILES	hERG rescue	KCNQ1 block	KCNK9 block	KCNQ1 pot	KCNK3 inh
NC(=O)CCS(=O)(=O)c1ccccc1	0	i	i	i	i
COc1ccc(-n2nc(C(=O)NCC(=O)Nc3cc(OC)c(OC)c(OC)c3)c3ccccc3c2=O)cc1OC	-11	i	i	i	i
COc1ccc(C)cc1NC(=O)C(=O)NNC(=O)COc1ccc(Cl)cc1	88*	i	i	59*	i
CC(C)(C)n1cnc2cc(NC(=O)c3ccc(Cl)cc3)ccc21	-4	i	i	i	i
Cc1ccccc1-n1c2nc(=O)n(C)c(=O)c-2cc2ccccc21	-1	7*	i	i	i
Cc1cccc(OCC(=O)NCCNC(=O)c2ccccn2)c1	0	i	i	i	i
O=C(Nc1ccccc1)c1ccccc1OS(=O)(=O)c1ccccc1	-4	i	i	i	i
CC(OC(=O)Nc1cccc(Cl)c1)C(=O)OC1CCCCC1 (centres undefined)	.	.	.	.	i
O=C(O)c1ccc2c(c1)C1C=CCC1C(c1cc3c(cc1Br)OCO3)N2 (centres undefined)	-4	i	i	i	i
CCc1cc2cc(C)cc(C)c2[nH]c1=S	9.1*	i	i	i	i
Cc1ccccc1NC(=S)N(Cc1ccccc1)Cc1cccnc1	-8	i	i	i	i
C=CCNC(=O)COC(=O)c1ccc(Cl)c(S(=O)(=O)N(Cc2ccccc2)c2ccccc2)c1	-7	6*	i	i	i
COc1ccc(-c2cn(-c3ccc(OC)cc3)c3[n+]2-c2ccccc2CC3)cc1	-18	6*	i	i	i
Fc1ccc(Br)cc1C1C=C(c2ccc(Br)cc2)Nc2ncnn21 (centres undefined)	-8	i	i	i	-12*
Cc1noc(C)c1COc1cccc(C(=O)Nc2ccc(Br)cc2F)c1	.	.	.	.	-9.2*
CCOC(=S)NC(=O)c1sc2ccccc2c1Cl	22*	i	i	96*	i
COc1cccc(NC(=S)N(CCN(C)C)Cc2cccs2)c1	-1	i	i	i	i
COc1ccc(C(=O)c2cnc3cc4c(cc3c2C)OCO4)cc1	-9	i	-6.9*	i	i
Oc1ccc(CNc2ccccc2F)c2cccnc12	-11	7*	i	i	i
COc1ccc2oc(C(=O)NCCN3CCOCC3)c(C)c2c1OC	-2	i	i	i	i
CCCn1nnnc1SCC(=O)Nc1nnc(CC)s1	17*	i	i	i	i
CC(C)NC(=NCc1ccc(Cl)cc1Cl)Nc1ccccc1	-5	6*	i	i	i
COc1ccc(COC(=O)C2=C(C)NC(=O)NC2c2cc(Br)c(O)c(OC)c2)cc1 (centres undefined)	-8	i	i	i	i
COC(=O)c1c(NC(=O)Cc2ccccc2)sc(C)c1C	-5	i	i	i	i
CC(C)C1C(c2ccccc2)NC(c2ccccc2)CC1(O)c1ccc(F)cc1 (centres undefined)	-19	7*	i	i	i
SMILES	hERG rescue	KCNQ1 block	KCNK9 block	KCNQ1 pot	KCNK3 inh
COc1ccc(N(C(C)=O)c2nc3ccccc3[nH]2)cc1	1	i	i	i	i
O=C(Nc1ccc2[nH]c(=S)sc2c1)c1ccccc1	-7	i	i	12*	i
Cc1nn(-c2ccccc2)c(=O)c2ccccc12	-12	i	i	i	i
CC[C@@]1(C(=O)OC)N[C@H](CN(C)C(=O)COC)[C@@H]2C(=O)N(Cc3ccccc3)C(=O)[C@@H]21	.	.	.	.	i
CCOc1cccc(-c2c(C(=O)N/N=C/c3ccc(C)s3)nnn2-c2nonc2N)c1	-14	i	i	i	i
O=C(O)c1ccccc1N/N=C/C1=C(N2CCOCC2)C(=C\c2ccccc2)/CC1	-22	9*	i	i	i
Cc1ccc(NC(=O)c2cccs2)cc1S(=O)(=O)Nc1cccc(Cl)c1	-9	i	-7.8*	i	i
Cc1cc(C(=O)N2CCc3c([nH]c4ccccc34)C2c2cccc(Cl)c2)nn1C (centres undefined)	-2	i	-7.4*	i	i
O=c1cc(-c2ccccc2)cc(-c2ccccc2)n1O	18*	i	i	23*	i
COc1cc(/C=C2/CC/C(=C/c3ccc(O)c(OC)c3)C2=O)ccc1O	-18	i	-7.4*	i	-9.1*
O=C(O)C(CCc1ccccc1)N1C(=O)c2ccccc2C1=O (centres undefined)	.	.	.	.	i
CC(=O)c1ccc(NC(=O)c2ccc3nc(-c4ccco4)c(-c4ccco4)nc3c2)cc1	-7	i	i	i	-11*
Cc1[nH]n(-c2ccc(F)cc2)c(=O)c1/C=N/c1sc2c(c1C#N)CCCC2	20*	i	i	34*	i
COc1ccccc1Nc1nc(-c2ccccc2)nc2ccccc12	-10	i	-7.2*	i	i
CCc1ccc(C(C)NC(=O)C2(C)CC2(Br)Br)cc1 (centres undefined)	4.9*	i	i	i	i
COc1cccc(C(=O)NNC(=O)C(=O)Nc2cccc(Cl)c2C)c1	23*	i	i	36*	i
O=C(NN=Cc1c(O)ccc2ccccc12)c1ccc2c(c1)OCO2	.	.	.	.	i
CC1(c2ccccc2)CC(C)(C)N2C(=O)/C(=C3\SC(=S)NC3=O)c3cccc1c32 (centres undefined)	-6	i	i	81*	i
S=c1[nH]nc(Cc2ccc(Br)cc2)n1/N=C/c1ccc(Cl)cc1	16*	i	i	i	i
O=C(CN(c1cccc(Br)c1)S(=O)(=O)c1ccccc1)N/N=C/c1cc([N+](=O)[O-])ccc1O	-20	16*	i	i	i
O=C(Nc1nnc(S(=O)(=O)N2CCCCC2)s1)c1cccc(Br)c1	-3	i	i	i	i
NNC(=O)c1cc2nc(-c3cccs3)cc(C(F)(F)F)n2n1	-6	i	i	i	i
Nc1nc(-c2ccccc2)c(-c2ccccc2)o1	-8	i	i	i	i
O=C(Nc1ccccn1)c1cccc(S(=O)(=O)N2CCCC2)c1	3	i	i	i	i

High-throughput results deposited in PubChem BioAssay by Johns Hopkins Ion Channel Center.
